Data published in ChEMBL document CHEMBL2417369, “Synthesis and evaluation of heteroaryl substituted diazaspirocycles as scaffolds to probe the ATP-binding site of protein kinases” (Bioorg Med Chem, 2013).

Key:
[1] = target: Proto-oncogene tyrosine-protein kinase Src (Homo sapiens, UniProt P12931); test: Inhibition of SRC (unknown origin) at 30 uM by microfluidic mobility shift assay relative to control
Procedure, shortened: (§1)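 Single-point screen in a 24-enzyme kinase panel using a microfluidic assay. Each compound was tested at […] with ATP at roughly the Km for each enzyme. The pan-AGC inhibitor H-89 served as an internal control on every plate.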

[2] = target: Tyrosine-protein kinase Lck (Homo sapiens, UniProt P06239); test: Inhibition of LCK (unknown origin) at 30 uM by microfluidic mobility shift assay relative to control; procedure, shortened: as §1
Tyrosine-protein kinase Lck, sequence (P06239 2-509 limits assumed): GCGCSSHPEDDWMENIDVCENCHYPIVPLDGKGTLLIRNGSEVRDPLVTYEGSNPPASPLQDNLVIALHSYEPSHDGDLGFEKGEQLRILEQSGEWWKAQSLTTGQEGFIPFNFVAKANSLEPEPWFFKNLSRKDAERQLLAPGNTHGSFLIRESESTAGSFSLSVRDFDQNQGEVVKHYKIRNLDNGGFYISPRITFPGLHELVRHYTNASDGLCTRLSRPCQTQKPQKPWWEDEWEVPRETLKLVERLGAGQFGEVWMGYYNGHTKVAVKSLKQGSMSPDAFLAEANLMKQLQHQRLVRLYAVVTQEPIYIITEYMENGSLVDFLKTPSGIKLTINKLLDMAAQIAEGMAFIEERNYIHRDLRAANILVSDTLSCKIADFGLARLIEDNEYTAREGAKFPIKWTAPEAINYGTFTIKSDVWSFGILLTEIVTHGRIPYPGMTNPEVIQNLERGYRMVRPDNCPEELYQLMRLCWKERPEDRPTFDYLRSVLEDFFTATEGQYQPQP

[3] = target: Tyrosine-protein kinase Lyn (Homo sapiens, UniProt P07948); test: Inhibition of LYN (unknown origin) at 30 uM by microfluidic mobility shift assay relative to control; procedure, shortened: as §1
Tyrosine-protein kinase Lyn, sequence (P07948 2-512 limits assumed): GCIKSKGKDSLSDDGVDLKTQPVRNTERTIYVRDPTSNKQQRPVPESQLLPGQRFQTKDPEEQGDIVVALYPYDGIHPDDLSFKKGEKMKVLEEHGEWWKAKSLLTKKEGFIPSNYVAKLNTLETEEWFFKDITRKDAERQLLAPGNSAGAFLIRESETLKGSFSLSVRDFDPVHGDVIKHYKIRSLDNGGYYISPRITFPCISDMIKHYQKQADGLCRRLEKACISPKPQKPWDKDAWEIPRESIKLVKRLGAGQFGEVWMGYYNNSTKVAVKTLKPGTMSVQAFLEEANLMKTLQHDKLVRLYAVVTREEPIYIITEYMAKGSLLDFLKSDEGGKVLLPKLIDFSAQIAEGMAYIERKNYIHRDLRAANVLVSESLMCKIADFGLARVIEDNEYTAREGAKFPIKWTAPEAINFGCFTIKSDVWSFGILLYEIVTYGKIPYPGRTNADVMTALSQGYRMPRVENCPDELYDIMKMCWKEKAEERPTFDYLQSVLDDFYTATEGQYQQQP

[4] = target: Insulin receptor (Homo sapiens) (UniProt P06213); test: Inhibition of INSR (unknown origin) at 30 uM by microfluidic mobility shift assay relative to control; procedure, shortened: as §1
Insulin receptor (Homo sapiens), sequence (P06213 28-758 limits assumed): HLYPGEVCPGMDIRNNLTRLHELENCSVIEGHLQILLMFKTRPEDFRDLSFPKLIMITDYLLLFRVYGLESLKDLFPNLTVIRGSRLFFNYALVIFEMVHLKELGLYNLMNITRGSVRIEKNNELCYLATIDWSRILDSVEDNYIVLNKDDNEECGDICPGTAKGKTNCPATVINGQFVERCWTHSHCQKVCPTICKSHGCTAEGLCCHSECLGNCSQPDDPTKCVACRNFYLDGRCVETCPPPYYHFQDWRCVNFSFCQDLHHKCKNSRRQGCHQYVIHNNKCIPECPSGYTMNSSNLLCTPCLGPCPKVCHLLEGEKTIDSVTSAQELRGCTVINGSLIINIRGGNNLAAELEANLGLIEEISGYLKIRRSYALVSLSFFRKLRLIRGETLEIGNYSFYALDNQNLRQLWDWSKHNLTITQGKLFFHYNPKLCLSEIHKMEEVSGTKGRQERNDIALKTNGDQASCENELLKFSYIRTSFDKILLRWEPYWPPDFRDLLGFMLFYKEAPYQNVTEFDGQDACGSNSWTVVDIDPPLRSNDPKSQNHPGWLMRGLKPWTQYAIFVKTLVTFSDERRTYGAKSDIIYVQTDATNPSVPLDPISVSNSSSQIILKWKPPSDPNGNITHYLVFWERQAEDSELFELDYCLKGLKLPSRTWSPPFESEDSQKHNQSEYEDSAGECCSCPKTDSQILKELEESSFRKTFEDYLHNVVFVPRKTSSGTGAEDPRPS
Insulin receptor (Homo sapiens), sequence (P06213 763-1382 limits assumed): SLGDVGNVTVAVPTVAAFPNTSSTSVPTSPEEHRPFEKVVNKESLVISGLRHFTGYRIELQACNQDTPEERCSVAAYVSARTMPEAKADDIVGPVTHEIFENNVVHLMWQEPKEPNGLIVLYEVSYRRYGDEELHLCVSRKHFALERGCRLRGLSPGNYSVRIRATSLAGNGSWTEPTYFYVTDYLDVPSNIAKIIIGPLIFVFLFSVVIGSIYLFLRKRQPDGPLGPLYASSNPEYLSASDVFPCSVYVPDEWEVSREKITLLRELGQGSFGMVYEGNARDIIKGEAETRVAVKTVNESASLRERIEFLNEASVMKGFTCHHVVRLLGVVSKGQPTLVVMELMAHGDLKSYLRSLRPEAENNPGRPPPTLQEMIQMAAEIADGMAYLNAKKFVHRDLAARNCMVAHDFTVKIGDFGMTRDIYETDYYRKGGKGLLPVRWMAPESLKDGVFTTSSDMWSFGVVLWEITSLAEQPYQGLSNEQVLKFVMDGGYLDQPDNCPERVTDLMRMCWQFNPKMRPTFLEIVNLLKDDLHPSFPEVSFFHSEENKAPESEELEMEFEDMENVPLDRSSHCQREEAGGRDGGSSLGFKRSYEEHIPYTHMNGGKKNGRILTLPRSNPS

[5] = target: Tyrosine-protein kinase Fyn (Homo sapiens, UniProt P06241); test: Inhibition of FYN (unknown origin) at 30 uM by microfluidic mobility shift assay relative to control; procedure, shortened: as §1
Tyrosine-protein kinase Fyn, sequence (P06241 2-537 limits assumed): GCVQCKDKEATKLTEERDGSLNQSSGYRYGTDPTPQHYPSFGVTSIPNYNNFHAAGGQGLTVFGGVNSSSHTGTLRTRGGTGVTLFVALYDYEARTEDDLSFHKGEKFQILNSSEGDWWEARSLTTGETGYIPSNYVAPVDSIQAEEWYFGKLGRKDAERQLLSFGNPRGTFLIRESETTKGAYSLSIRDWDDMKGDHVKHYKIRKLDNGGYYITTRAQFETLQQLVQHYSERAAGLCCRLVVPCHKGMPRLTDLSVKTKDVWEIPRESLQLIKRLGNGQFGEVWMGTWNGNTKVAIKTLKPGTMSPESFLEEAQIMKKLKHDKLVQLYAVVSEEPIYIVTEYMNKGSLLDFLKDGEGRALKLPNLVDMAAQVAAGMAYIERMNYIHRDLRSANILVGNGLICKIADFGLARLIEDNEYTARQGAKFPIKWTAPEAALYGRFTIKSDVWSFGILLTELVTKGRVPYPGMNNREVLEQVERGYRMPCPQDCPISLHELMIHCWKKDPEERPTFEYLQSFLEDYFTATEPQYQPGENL

[6] = target: Protein kinase C (PKC) (Homo sapiens) (UniProt O94806+P41743+P17252+P05129+Q05655+P05771+Q05513+Q02156+P24723+Q15139+Q04759); test: Inhibition of PKC (unknown origin) at 30 uM by microfluidic mobility shift assay relative to control; procedure, shortened: as §1
[7] = species: Homo sapiens; test: Inhibition of PKA (unknown origin) at 30 uM by microfluidic mobility shift assay relative to control; procedure, shortened: as §1

Proto-oncogene tyrosine-protein kinase Src, sequence (P12931 2-536 limits assumed): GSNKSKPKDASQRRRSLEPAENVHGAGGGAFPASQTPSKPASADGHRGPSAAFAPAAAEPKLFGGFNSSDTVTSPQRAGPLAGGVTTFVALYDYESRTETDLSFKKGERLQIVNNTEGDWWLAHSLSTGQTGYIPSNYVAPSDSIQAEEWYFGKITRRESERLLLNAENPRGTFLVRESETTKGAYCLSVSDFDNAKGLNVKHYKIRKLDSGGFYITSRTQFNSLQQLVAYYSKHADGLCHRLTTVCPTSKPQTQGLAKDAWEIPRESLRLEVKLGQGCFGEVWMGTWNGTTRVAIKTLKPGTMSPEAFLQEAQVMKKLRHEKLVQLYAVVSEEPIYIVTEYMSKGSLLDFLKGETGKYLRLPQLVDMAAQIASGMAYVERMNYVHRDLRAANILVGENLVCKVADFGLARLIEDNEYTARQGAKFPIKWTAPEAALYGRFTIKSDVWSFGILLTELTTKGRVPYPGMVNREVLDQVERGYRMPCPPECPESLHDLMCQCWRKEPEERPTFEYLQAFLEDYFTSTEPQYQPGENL

- inhibition [1]: 4%
- inhibition [2]: 22%
- inhibition [3]: 50%
- inhibition [4]: 29%
- inhibition [5]: 14%
- inhibition [6]: 64%
- inhibition [7]: 100%
SMILES: O=S(=O)(NCCNC/C=C/c1ccc(Br)cc1)c1cccc2cnccc12
